One series deals with ATP-dependent translocase ABCB1 (Homo sapiens, UniProt P08183). In words: Effect on human recombinant Pgp-mediated ATP consumption assessed as inhibition of ATPase activity at 200 uM by Pgp-Glo assay. Put shortly:
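Recombinant human P-gp incubated with 200 µM compound in P-gp-Glo buffer, four wells each; started with MgATP (10 mM), quenched after 40 min with firefly luciferase ATP detection reagent, luminescence read 60 min later. Untreated, vanadate (100 µM) and verapamil (200 µM) controls; mean ± SEM, t-test.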
Delta-type opioid receptor, sequence (P41143 whole entry): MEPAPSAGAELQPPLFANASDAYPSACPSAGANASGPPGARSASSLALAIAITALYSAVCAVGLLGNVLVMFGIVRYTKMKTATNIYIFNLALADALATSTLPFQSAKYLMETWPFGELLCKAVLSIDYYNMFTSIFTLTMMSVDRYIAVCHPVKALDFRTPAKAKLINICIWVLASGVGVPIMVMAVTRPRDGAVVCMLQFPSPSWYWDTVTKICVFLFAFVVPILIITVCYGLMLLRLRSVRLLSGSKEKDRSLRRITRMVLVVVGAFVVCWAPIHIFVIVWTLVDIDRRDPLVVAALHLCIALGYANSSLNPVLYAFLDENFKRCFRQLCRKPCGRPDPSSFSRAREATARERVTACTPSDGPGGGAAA
ATP-dependent translocase ABCB1, sequence (P08183 whole entry): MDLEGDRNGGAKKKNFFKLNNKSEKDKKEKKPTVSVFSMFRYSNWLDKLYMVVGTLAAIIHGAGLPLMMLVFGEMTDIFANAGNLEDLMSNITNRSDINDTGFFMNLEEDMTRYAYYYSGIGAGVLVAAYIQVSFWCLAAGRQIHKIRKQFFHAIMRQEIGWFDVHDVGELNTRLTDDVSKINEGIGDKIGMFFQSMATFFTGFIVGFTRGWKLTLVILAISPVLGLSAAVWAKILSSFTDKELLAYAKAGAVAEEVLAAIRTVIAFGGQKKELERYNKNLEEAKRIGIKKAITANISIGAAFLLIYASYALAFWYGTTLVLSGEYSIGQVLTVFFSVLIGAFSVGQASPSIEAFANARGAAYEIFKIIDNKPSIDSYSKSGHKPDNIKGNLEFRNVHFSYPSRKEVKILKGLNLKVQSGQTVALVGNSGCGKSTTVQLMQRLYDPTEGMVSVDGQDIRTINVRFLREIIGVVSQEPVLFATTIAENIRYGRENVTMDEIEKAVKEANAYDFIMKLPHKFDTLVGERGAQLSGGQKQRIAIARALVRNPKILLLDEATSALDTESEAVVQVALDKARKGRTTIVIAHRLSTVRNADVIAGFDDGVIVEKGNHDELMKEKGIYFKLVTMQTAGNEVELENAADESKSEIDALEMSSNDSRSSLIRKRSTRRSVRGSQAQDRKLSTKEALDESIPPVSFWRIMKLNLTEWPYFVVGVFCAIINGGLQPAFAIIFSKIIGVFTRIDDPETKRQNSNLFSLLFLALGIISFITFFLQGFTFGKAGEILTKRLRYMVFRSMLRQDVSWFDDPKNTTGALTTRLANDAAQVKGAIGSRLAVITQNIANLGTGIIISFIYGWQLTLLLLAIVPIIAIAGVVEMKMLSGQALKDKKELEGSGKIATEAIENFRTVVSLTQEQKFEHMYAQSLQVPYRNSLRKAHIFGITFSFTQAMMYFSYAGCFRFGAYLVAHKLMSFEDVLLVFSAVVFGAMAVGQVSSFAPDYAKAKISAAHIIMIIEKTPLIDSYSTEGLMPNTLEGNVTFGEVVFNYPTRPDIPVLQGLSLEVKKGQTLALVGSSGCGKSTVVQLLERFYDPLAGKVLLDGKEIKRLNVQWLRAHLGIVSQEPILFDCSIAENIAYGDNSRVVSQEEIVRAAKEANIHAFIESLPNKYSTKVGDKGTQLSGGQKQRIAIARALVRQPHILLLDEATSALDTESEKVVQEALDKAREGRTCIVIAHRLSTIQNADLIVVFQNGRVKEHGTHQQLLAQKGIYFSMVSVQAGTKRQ
For `COc1ccc2c3c1O[C@H]1CC=C[C@H]4[C@@H](C2)N(C)CC[C@]314`, the result was Active.
As to `CN1CC[C@]23c4c5cccc4O[C@H]2[C@@H](O)CC[C@H]3[C@H]1C5`, the result was Active.
On the same count and under the same terms, for `CN1CC[C@]23c4c5ccc(O)c4O[C@H]2CC=C[C@H]3[C@H]1C5` the value was “Active”.

For a further series, the target named is Mu-type opioid receptor (Homo sapiens, UniProt P35372). In words: Displacement of [3H]diprenorphine from recombinant mu opioid receptor expressed in C6 cells. It counts as cell-based.
Mu-type opioid receptor, sequence (P35372 whole entry): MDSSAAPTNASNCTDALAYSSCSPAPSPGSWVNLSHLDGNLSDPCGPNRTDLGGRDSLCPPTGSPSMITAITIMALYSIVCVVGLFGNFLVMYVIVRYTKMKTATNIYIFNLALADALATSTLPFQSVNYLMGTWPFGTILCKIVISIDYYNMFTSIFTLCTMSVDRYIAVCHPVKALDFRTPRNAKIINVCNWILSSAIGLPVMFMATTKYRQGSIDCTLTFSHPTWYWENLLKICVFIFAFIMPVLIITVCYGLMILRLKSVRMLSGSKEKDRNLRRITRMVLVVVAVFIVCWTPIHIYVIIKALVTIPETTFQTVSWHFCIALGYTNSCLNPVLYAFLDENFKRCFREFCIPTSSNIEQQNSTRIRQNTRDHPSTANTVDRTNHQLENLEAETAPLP
The Ki is a measure of affinity in units of concentration, obtained from inhibition or displacement. As for `COc1ccc2c3c1O[C@H]1CC=C[C@H]4[C@@H](C2)N(C)CC[C@]314`, the Ki is 305 nM.
For the compound `CO[C@H]1CC[C@H]2[C@H]3Cc4cccc5c4[C@@]2(CCN3C)[C@H]1O5`, the Ki is 524 nM.
Still for that read-out and setting: next, `CN1CC[C@]23c4c5cccc4O[C@H]2CCC[C@H]3[C@H]1C5`: 22.9 nM.
Same read-out and setting: next, `CN1CC[C@]23c4c5cccc4O[C@H]2[C@@H](O)CC[C@H]3[C@H]1C5`: 122 nM; `CN1CC[C@]23c4c5ccc(O)c4O[C@H]2CC=C[C@H]3[C@H]1C5`: 2.1 nM.
On to `COc1ccc2c3c1O[C@H]1[C@@H](OC)C=C[C@H]4[C@@H](C2)N(C)CC[C@@]341`, for which the Ki is 1910 nM.

A further series has as its target Delta-type opioid receptor (Homo sapiens, UniProt P41143). The series can be described thus: Displacement of [3H]diprenorphine from recombinant delta opioid receptor expressed in C6 cells. It counts as cell-based. Put shortly: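 Competitive binding against [3H]diprenorphine in membranes of C6 rat glioma cells expressing recombinant δ opioid receptor; Ki from three experiments run in duplicate, mean ± SEM.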
On the technique in general: In a radioligand displacement assay an active substance lowers the binding of a labelled ligand.
On to `COc1ccc2c3c1O[C@H]1CC=C[C@H]4[C@@H](C2)N(C)CC[C@]314`, for which the Ki stood at 4520 nM.
`CO[C@H]1CC[C@H]2[C@H]3Cc4cccc5c4[C@@]2(CCN3C)[C@H]1O5`: the Ki amounted to 8830 nM.
Regarding `CN1CC[C@]23c4c5cccc4O[C@H]2CCC[C@H]3[C@H]1C5`, the Ki turned out to be 241 nM.
The same measure, in the same setting: next, `CO[C@H]1C=C[C@H]2[C@H]3Cc4ccc(O)c5c4[C@@]2(CCN3C)[C@H]1O5` [HETEROCODEINE]: 65.8 nM.
On to `CN1CC[C@]23c4c5cccc4O[C@H]2[C@@H](O)CC[C@H]3[C@H]1C5`, for which the Ki was 5250 nM.
Take `CN1CC[C@]23c4c5ccc(O)c4O[C@H]2CC=C[C@H]3[C@H]1C5`: the Ki was 11.8 nM.
The same measure, in the same setting: next, `COc1ccc2c3c1O[C@H]1[C@@H](OC)C=C[C@H]4[C@@H](C2)N(C)CC[C@@]341`: 4410 nM.

The target of a further series is Kappa-type opioid receptor (Homo sapiens, UniProt P41145). In words: Displacement of [3H]diprenorphine from recombinant kappa opioid receptor expressed in CHO cells. It counts as cell-based.
Kappa-type opioid receptor, sequence (P41145 whole entry): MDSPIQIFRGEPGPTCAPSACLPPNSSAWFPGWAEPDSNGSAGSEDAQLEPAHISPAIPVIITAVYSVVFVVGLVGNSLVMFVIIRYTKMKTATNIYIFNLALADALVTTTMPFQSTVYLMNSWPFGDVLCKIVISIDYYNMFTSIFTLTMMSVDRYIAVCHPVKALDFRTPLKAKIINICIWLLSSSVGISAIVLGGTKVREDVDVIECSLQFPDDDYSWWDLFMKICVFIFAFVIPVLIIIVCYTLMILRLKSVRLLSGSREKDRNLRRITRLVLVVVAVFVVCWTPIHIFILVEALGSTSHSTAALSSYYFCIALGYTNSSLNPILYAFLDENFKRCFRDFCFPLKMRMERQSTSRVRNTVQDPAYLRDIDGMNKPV
In the case of `COc1ccc2c3c1O[C@H]1CC=C[C@H]4[C@@H](C2)N(C)CC[C@]314`, the Ki is 3090 nM.
Same read-out and setting: for `CO[C@H]1CC[C@H]2[C@H]3Cc4cccc5c4[C@@]2(CCN3C)[C@H]1O5` the value was 11600 nM; for `CN1CC[C@]23c4c5cccc4O[C@H]2CCC[C@H]3[C@H]1C5`, 589 nM; for `CO[C@H]1C=C[C@H]2[C@H]3Cc4ccc(O)c5c4[C@@]2(CCN3C)[C@H]1O5` [HETEROCODEINE], 22.8 nM.
On the same count and under the same terms, next, `CN1CC[C@]23c4c5cccc4O[C@H]2[C@@H](O)CC[C@H]3[C@H]1C5`: 4910 nM; `CN1CC[C@]23c4c5ccc(O)c4O[C@H]2CC=C[C@H]3[C@H]1C5`: 45.5 nM.
Regarding `COc1ccc2c3c1O[C@H]1[C@@H](OC)C=C[C@H]4[C@@H](C2)N(C)CC[C@@]341`, the Ki is 5430 nM.

Test system in another series: not listed separately
In words: Selectivity for recombinant mu opioid receptor over recombinant delta opioid receptor. Summed up:
(§1)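 Ratios of Ki values from [3H]diprenorphine displacement in membranes of C6 rat glioma cells expressing µ or δ receptors and CHO cells expressing κ receptor; three experiments in duplicate.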
Take `COc1ccc2c3c1O[C@H]1CC=C[C@H]4[C@@H](C2)N(C)CC[C@]314`: the Ratio Ki stood at 15.
Same read-out and setting: next, `CO[C@H]1CC[C@H]2[C@H]3Cc4cccc5c4[C@@]2(CCN3C)[C@H]1O5`: 17; `CN1CC[C@]23c4c5cccc4O[C@H]2CCC[C@H]3[C@H]1C5`: 11.
`CN1CC[C@]23c4c5cccc4O[C@H]2[C@@H](O)CC[C@H]3[C@H]1C5`: the Ratio Ki came out at 43.
On the same count and under the same terms, for `CN1CC[C@]23c4c5ccc(O)c4O[C@H]2CC=C[C@H]3[C@H]1C5` the value was 4; for `COc1ccc2c3c1O[C@H]1[C@@H](OC)C=C[C@H]4[C@@H](C2)N(C)CC[C@@]341`, 2.

Test system in a further series: not listed separately
In words: Selectivity for recombinant mu opioid receptor over recombinant kappa opioid receptor. Summed up: as §1
For `COc1ccc2c3c1O[C@H]1CC=C[C@H]4[C@@H](C2)N(C)CC[C@]314`, the Ratio Ki amounted to 10.
The same measure, in the same setting: next, `CO[C@H]1CC[C@H]2[C@H]3Cc4cccc5c4[C@@]2(CCN3C)[C@H]1O5`: 22; `CN1CC[C@]23c4c5cccc4O[C@H]2CCC[C@H]3[C@H]1C5`: 26.
As to `CN1CC[C@]23c4c5cccc4O[C@H]2[C@@H](O)CC[C@H]3[C@H]1C5`, the Ratio Ki is 40.
Same read-out and setting: next, `CN1CC[C@]23c4c5ccc(O)c4O[C@H]2CC=C[C@H]3[C@H]1C5`: 16; `COc1ccc2c3c1O[C@H]1[C@@H](OC)C=C[C@H]4[C@@H](C2)N(C)CC[C@@]341`: 3.

In the next series the test system is Mus musculus. In words: Antinociceptive activity in sc dosed mouse by tail flick assay. It counts as functional. Summed up: (§2)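 Mice, test compound given subcutaneously; antinociception measured in tail-flick, p-phenylquinone writhing and hot plate assays following CPDD Drug Evaluation Committee protocols. ED50 (mg/kg) with 95% confidence limits.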
(Hot-plate and tail-flick tests time the reaction to a heat stimulus.)
For orientation: ED50 means the dose that gives a 50% effect, or the effect in half of the subjects. Lower therefore signals an effect at a small dose. `CN1CC[C@]23c4c5ccc(O)c4O[C@H]2CC=C[C@H]3[C@H]1C5` showed an ED50 of 0.2 mg/kg.

Another series deals with Mus musculus. In words: Antinociceptive activity in sc dosed mouse by p-phenylquinone writhing assay. It counts as functional. Summed up:
as §2
(An intraperitoneal irritant provokes the stretching counted in writhing tests.)
As to `CN1CC[C@]23c4c5ccc(O)c4O[C@H]2CC=C[C@H]3[C@H]1C5`, the 50% effect level (ED50) was put at a dose of 0.03 mg/kg.

The subject of the next series is Mus musculus. The series can be described thus: Antinociceptive activity in sc dosed mouse by hot plate assay. It is filed as functional. Summed up:
as §2
`CN1CC[C@]23c4c5ccc(O)c4O[C@H]2CC=C[C@H]3[C@H]1C5` came in with an ED50 of 0.33 mg/kg.

Source of the values: ChEMBL document CHEMBL1144851, “Opioids and efflux transporters. Part 2: P-glycoprotein substrate activity of 3- and 6-substituted morphine analogs” (J Med Chem, 2008).
